Converted amounts (≈) assume the structure as drawn.

Experiment [1] relates to Human alphaherpesvirus 1. Briefly: Evaluation of antiviral activity against Herpes simplex virus type 1 (HSV-1) strain McIntyre. The format is functional. The method in brief:
(§1)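 Virus-induced cytopathogenicity scored in primary rabbit kidney cell cultures. Value is the minimum concentration reducing cytopathogenicity by 50%. Cytotoxicity on uninfected cells was read as the minimal concentration causing a microscopically detectable change in normal cell morphology, tested up to 400 μg/mL.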

The test system of experiment [2] is Human alphaherpesvirus 2. Briefly: Evaluation of antiviral activity against Herpes simplex virus type 2 (HSV-2) strain 196. The experiment is classed as functional. The method in brief:
as §1

In another experiment the test system is Vaccinia virus. Briefly: Evaluation of antiviral activity against Vaccinia virus. The experiment is classed as functional. As to conditions: Orthopoxvirus vaccinia. The method in brief:
as §1

In experiment [3] the test system is Human alphaherpesvirus 2. Put plainly: Evaluation of antiviral activity against Herpes simplex virus type 2 (HSV-2) strain Lyons. The format is functional. The essentials:
as §1

In experiment [4] the test system is Human alphaherpesvirus 1. Briefly: Compound was evaluated for the antiviral activity against Herpes simplex virus type 1 (HSV-1) strain KOS. The experiment is classed as functional. The conditions noted are these: read-out: ID50 (the source's name). The method in brief:
as §1

Experiment [5] has as its system Human alphaherpesvirus 1. Briefly: Compound was evaluated for the antiviral activity against Herpes simplex virus type 1 (HSV-1) strain F. The experiment is classed as functional. As to conditions: read-out: ID50 (the source's name). The essentials: as §1
For experiment [6], the system named is Vesicular stomatitis virus. Briefly: Evaluation of antiviral activity against Vesicular stomatitis virus. The format is functional. The method in brief: as §1
Experiment [7] has as its system Human alphaherpesvirus 2. Briefly: Evaluation of antiviral activity against Herpes simplex virus type 2 (HSV-2) strain G. The format is functional. The method in brief: as §1
Experiment [8] has as its system L1210. Briefly: Evaluation of cytostatic activity by using antitumor assays against murine leukemia L1210 cells. The experiment is classed as functional. The conditions noted are these: Mus musculus, read-out: ID50 (the source's name).
The target in experiment [9] is Thymidylate synthase (Mus musculus) (UniProt P07607).
For experiment [10], the system named is L1210. Put plainly: Evaluation of antitumor activity against mutant murine leukemia L1210 cells. The format is functional. The conditions noted are these: Mus musculus, read-out: ID50 (the source's name). The method in brief:
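Proliferation of mutant murine leukemia L1210/BdUrd cells, selected from parental L1210/0 for growth in 260 μg/mL 5-bromo-2'-deoxyuridine. Value is the dose inhibiting proliferation by 50%.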

For experiment [11], the system named is Human alphaherpesvirus 1. Put plainly: Evaluation of antiviral activity against Herpes simplex virus type 1 (HSV-1) strain KOS. The format is functional. The essentials: as §1
Experiment [12] concerns Human alphaherpesvirus 1. Put plainly: Evaluation of antiviral activity against Herpes simplex virus type 1 (HSV-1) strain F. The experiment is classed as functional. The essentials:
as §1

For the next experiment, the species on record is Homo sapiens. Briefly: Evaluation for antitumor activity against human lymphoblast Raji cells. The experiment is classed as functional. As to conditions: Homo sapiens, Raji; read-out: ID50 (the source's name).
The test system of the next experiment is Raji. Briefly: Evaluation of antitumor activity against thymidine kinase deficient Raji cell line. The experiment is classed as functional. As to conditions: Homo sapiens, read-out: ID50 (the source's name).
Experiment [13] concerns the target Thymidylate synthase (Mus musculus) (UniProt P07607). Briefly: Compound was evaluated for the inhibition of L1210 Thymidylate synthase. The essentials: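 Thymidylate (dTMP) synthetase inhibition measured with a partially purified extract of L1210 cells as the enzyme source.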
Experiment [14] relates to Vesicular stomatitis virus. Put plainly: Compound was evaluated for the antiviral activity against Vesicular stomatitis virus. The format is functional. The method in brief: as §1
Experiment [15] addresses Thymidylate synthase (Mus musculus) (UniProt P07607). Put plainly: Compound was evaluated for the inhibition of L1210 thymidylate synthetase (L1210 dTMP). The essentials: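 Enzyme source was a partially purified extract of murine leukemia L1210 cells. The dTMP synthetase assay followed an earlier published method, and no reaction conditions are given here.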

Thymidylate synthase (Mus musculus), sequence (P07607 whole entry, looked up): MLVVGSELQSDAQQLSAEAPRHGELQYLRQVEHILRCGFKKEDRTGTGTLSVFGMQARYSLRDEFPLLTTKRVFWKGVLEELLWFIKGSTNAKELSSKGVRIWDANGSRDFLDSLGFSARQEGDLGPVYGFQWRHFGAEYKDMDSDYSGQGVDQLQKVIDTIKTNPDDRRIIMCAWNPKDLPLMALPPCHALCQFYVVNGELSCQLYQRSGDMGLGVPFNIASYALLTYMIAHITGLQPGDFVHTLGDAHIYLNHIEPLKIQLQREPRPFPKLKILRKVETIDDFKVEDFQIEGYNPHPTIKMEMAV

In the case of `COP1(=O)OC[C@H]2O[C@@H](n3cc(I)c(=O)[nH]c3=O)C[C@@H]2O1` (stereo partly drawn), the MIC50 is 70 µg/mL (≈ 163 µM) against Human alphaherpesvirus 1 [1]; 300 µg/mL (≈ 698 µM) in the experiment with Human alphaherpesvirus 2 [2]; 20 µg/mL (≈ 46.5 µM) in the experiment on Vaccinia virus; 150 µg/mL (≈ 349 µM) in the experiment on Human alphaherpesvirus 2 [3]; above 400 µg/mL in [6]; 300 µg/mL (≈ 698 µM) in the experiment with Human alphaherpesvirus 2 [7]. Moreover, the IC50 with Human alphaherpesvirus 1 [4] and in the experiment on Human alphaherpesvirus 1 [5] was 150 µg/mL (≈ 349 µM) each time.

Consider `O=c1[nH]c(=O)n([C@H]2C[C@H](O)[C@@H](COP(=O)(O)O)O2)cc1I`, for which the MIC50 against Human alphaherpesvirus 1 [1] is 0.2 µg/mL (≈ 0.461 µM); against Human alphaherpesvirus 2 [2] it was 0.7 µg/mL (≈ 1.61 µM); against Vaccinia virus, 0.2 µg/mL (≈ 0.461 µM); with Human alphaherpesvirus 2 [3], 0.2 µg/mL (≈ 0.461 µM); against Human alphaherpesvirus 1 [11] it was 0.2 µg/mL (≈ 0.461 µM); in [6], above 400 µg/mL. Besides, the MIC50 against Human alphaherpesvirus 1 [12] and against Human alphaherpesvirus 2 [7] was 0.4 µg/mL (≈ 0.921 µM) in each case. Also, the IC50 was 31 µg/mL (≈ 71.4 µM) in the experiment on L1210 [8], above 500 µg/mL in the experiment on L1210 [10], 6.8 µg/mL (≈ 15.7 µM) in the experiment listed under Homo sapiens and above 500 µg/mL with Raji. In addition, the Ki/Km in [9] came out at 3.54.

Turning to `N.O=c1[nH]c(=O)n([C@H]2C[C@@H]3O[PH](O)(O)OC[C@H]3O2)cc1Br`, the MIC50 is 2 µg/mL in the experiment on Human alphaherpesvirus 1 [1]; 20 µg/mL with Human alphaherpesvirus 2 [2]; 1 µg/mL in the experiment with Vaccinia virus; 2 µg/mL against Human alphaherpesvirus 2 [3]; 2 µg/mL in the experiment on Human alphaherpesvirus 1 [11]; above 400 µg/mL in experiment [6]. In addition, the MIC50 against Human alphaherpesvirus 1 [12] and with Human alphaherpesvirus 2 [7] was 2 µg/mL in each case. For the same molecule, the IC50 in the experiment with L1210 [8] is 457 µg/mL; with L1210 [10], above 1000 µg/mL; in the experiment filed under Homo sapiens it was 224 µg/mL; in the experiment with Raji, above 1000 µg/mL. This molecule came in with a Ki/Km in [13] above 354.

For `O=c1[nH]c(=O)n([C@H]2C[C@H](O)[C@@H](COP(=O)(O)O)O2)cc1C(F)(F)F`, the MIC50 is 0.4 µg/mL (≈ 1.06 µM) with Human alphaherpesvirus 1 [1]; 0.7 µg/mL (≈ 1.86 µM) with Human alphaherpesvirus 2 [2]; 0.2 µg/mL (≈ 0.532 µM) in the experiment with Vaccinia virus; 0.6 µg/mL (≈ 1.59 µM) against Human alphaherpesvirus 2 [3]; 0.7 µg/mL (≈ 1.86 µM) in the experiment with Human alphaherpesvirus 1 [11]; above 400 µg/mL in experiment [6]. The MIC50 against Human alphaherpesvirus 1 [12] and against Human alphaherpesvirus 2 [7] was 0.7 µg/mL (≈ 1.86 µM) each time. Besides, the IC50 in the experiment on L1210 [8] was 0.017 µg/mL (≈ 0.0452 µM); in the experiment with L1210 [10], 38 µg/mL (≈ 101 µM); in the experiment filed under Homo sapiens, 0.169 µg/mL (≈ 0.449 µM); with Raji, 212 µg/mL (≈ 564 µM). Further, the Ki/Km in [13] was 0.061.

For the molecule `N.O=c1[nH]c(=O)n([C@H]2C[C@@H]3O[PH](O)(O)OC[C@H]3O2)cc1Cl`, the MIC50 is 100 µg/mL with Human alphaherpesvirus 1 [1]; 150 µg/mL in the experiment on Human alphaherpesvirus 2 [2]; above 400 µg/mL in experiment [14]; 2 µg/mL in the experiment on Vaccinia virus; 20 µg/mL against Human alphaherpesvirus 2 [3]; 20 µg/mL in the experiment with Human alphaherpesvirus 1 [11]. Moreover, the MIC50 in the experiment with Human alphaherpesvirus 1 [12] was 100 µg/mL; in the experiment with Human alphaherpesvirus 2 [7], 40 µg/mL. The IC50 in the experiment with L1210 [8] was 337 µg/mL; in the experiment with L1210 [10], above 1000 µg/mL; in the experiment listed under Homo sapiens it was 337 µg/mL; in the experiment on Raji, above 1000 µg/mL. In [15], this molecule yielded a Ki/Km above 356.

Regarding `N.O=c1[nH]c(=O)n([C@H]2C[C@@H]3O[PH](O)(O)OC[C@H]3O2)cc1F`, the MIC50 against Human alphaherpesvirus 1 [1] was above 400 µg/mL; against Human alphaherpesvirus 2 [2] it was at least 400 µg/mL; in the experiment on Vaccinia virus it was 1.5 µg/mL; against Human alphaherpesvirus 2 [3], at least 200 µg/mL; against Human alphaherpesvirus 1 [11], above 400 µg/mL; in [6] it was above 400 µg/mL. Further, the MIC50 against Human alphaherpesvirus 1 [12] was above 400 µg/mL; in the experiment on Human alphaherpesvirus 2 [7], at least 300 µg/mL. Also, the IC50 worked out at 0.06 µg/mL in the experiment on L1210 [8], 7.4 µg/mL in the experiment on L1210 [10], 0.164 µg/mL in the experiment listed under Homo sapiens and 19 µg/mL in the experiment with Raji. The Ki/Km in [15] was determined as 38.
